Results as given in ChEMBL document CHEMBL1144412, “High affinity central benzodiazepine receptor ligands: synthesis and biological evaluation of a series of phenyltriazolobenzotriazindione derivatives” (J Med Chem, 2005).

Assays:
[1] = target: GABA-A receptor; anion channel; experiment: Displacement of [3H]flumazenil from bovine benzodiazepine receptor GABA-A channel of brain membranes; design: species or system Bos taurus
[2] = target: GABA A receptor alpha-2/beta-2/gamma-2 (Rattus norvegicus, UniProt P18508+P23576+P63138); experiment: Displacement of [3H]flumazenil from rat GABA-A Gamma-aminobutyric acid A receptor alpha-2-beta-2-gamma-2 expressed in HEK293 cells; type: cell-based
How it was run: (§1)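 HEK293 cells stably expressing each rat subtype, grown in DMEM/F-12 with 10% FBS at 37 °C, 5% CO2. Harvested cells were homogenized in 10 mM potassium phosphate pH 7.4 and spun at 48 000g for 30 min at 4 °C. Pellets were washed and resuspended with 100 mM KCl. Ki from three determinations.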

[3] = target: GABA A receptor alpha-5/beta-3/gamma-2 (Rattus norvegicus, UniProt P18508+P19969+P63079); experiment: Displacement of [3H]flumazenil from rat GABA-A Gamma-aminobutyric acid A receptor alpha-5-beta-3-gamma-2 expressed in HEK293 cells; type: cell-based
How it was run: as §1, with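 “KCl. Incubated with [3H]flumazenil 1-2 nM and compound 10-9-10-5 M for 1 h at 4 °C. […]” for “KCl.”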

[4] = target: GABA-A receptor; alpha-1/beta-2/gamma-2 (Rattus norvegicus, UniProt P18508+P62813+P63138); experiment: Displacement of [3H]flumazenil from rat GABA-A Gamma-aminobutyric acid A receptor alpha-1-beta-2-gamma-2 expressed in HEK293 cells; type: cell-based; how it was run: as §1
Chain of GABA-A receptor; alpha-1/beta-2/gamma-2 (P18508 whole entry): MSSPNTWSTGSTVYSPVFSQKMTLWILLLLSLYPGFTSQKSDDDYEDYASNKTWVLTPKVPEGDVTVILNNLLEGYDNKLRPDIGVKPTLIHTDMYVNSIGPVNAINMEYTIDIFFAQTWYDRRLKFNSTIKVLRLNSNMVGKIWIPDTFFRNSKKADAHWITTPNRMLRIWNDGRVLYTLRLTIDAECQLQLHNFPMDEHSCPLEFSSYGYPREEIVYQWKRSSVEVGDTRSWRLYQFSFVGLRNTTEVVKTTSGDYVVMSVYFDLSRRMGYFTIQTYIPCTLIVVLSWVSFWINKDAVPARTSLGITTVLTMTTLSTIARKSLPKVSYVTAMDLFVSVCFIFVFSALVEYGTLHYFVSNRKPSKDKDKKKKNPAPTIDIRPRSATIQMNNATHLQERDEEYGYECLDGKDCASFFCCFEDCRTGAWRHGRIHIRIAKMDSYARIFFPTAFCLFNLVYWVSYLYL
Chain of GABA-A receptor; alpha-1/beta-2/gamma-2 (P62813 whole entry): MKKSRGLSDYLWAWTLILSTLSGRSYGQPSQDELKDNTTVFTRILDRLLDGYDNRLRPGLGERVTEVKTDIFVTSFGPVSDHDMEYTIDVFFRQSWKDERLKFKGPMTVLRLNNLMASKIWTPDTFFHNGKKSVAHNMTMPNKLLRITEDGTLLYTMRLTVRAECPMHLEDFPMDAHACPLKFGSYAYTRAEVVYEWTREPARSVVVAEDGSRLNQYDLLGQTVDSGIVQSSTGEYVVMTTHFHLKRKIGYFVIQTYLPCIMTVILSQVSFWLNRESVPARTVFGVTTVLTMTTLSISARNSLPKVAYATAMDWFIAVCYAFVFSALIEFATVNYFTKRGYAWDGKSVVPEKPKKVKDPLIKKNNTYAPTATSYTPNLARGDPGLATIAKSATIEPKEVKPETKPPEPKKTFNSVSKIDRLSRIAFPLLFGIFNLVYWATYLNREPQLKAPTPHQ
Chain of GABA-A receptor; alpha-1/beta-2/gamma-2 (P63138 whole entry): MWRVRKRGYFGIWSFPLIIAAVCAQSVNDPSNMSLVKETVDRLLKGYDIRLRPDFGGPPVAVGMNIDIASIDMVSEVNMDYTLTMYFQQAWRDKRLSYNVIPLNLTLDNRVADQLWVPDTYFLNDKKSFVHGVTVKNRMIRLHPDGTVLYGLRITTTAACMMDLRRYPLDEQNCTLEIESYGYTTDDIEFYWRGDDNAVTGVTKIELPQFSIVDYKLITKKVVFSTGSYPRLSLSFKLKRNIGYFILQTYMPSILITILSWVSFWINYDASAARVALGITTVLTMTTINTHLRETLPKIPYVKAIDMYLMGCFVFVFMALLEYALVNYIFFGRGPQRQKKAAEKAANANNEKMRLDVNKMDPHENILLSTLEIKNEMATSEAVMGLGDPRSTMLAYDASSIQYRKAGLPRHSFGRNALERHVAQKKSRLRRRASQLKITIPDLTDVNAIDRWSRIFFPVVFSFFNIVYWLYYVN

Chain of GABA A receptor alpha-2/beta-2/gamma-2 (P18508 whole entry): as the sequence (P18508 whole entry) above
Chain of GABA A receptor alpha-2/beta-2/gamma-2 (P23576 whole entry): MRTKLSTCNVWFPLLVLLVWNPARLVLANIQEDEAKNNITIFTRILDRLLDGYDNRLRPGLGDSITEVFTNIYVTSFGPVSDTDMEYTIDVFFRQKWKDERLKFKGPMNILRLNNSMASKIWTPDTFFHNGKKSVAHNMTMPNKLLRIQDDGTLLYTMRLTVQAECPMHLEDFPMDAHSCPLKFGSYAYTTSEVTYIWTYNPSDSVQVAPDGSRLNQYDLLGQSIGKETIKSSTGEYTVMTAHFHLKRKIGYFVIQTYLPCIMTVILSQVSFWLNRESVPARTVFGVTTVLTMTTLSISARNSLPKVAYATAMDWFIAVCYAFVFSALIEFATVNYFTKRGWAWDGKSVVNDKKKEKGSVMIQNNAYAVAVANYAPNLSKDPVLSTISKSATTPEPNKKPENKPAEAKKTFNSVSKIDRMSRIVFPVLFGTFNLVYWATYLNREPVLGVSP
Chain of GABA A receptor alpha-2/beta-2/gamma-2 (P63138 whole entry): as the sequence (P63138 whole entry) above
Chain of GABA A receptor alpha-5/beta-3/gamma-2 (P18508 whole entry): as the sequence (P18508 whole entry) above
Chain of GABA A receptor alpha-5/beta-3/gamma-2 (P19969 whole entry): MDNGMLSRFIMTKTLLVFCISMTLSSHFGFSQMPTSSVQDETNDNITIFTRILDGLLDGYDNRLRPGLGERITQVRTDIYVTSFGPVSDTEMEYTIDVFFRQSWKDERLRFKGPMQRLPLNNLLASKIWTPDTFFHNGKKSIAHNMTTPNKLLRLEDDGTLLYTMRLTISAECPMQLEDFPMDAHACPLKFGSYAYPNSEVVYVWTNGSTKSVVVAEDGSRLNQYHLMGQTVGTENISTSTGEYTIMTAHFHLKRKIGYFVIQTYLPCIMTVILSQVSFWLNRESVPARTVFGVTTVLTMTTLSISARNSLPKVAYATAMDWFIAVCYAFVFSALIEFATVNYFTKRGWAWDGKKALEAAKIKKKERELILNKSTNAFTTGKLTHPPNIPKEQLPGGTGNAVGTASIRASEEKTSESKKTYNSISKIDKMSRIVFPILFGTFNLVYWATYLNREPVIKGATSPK
Chain of GABA A receptor alpha-5/beta-3/gamma-2 (P63079 whole entry): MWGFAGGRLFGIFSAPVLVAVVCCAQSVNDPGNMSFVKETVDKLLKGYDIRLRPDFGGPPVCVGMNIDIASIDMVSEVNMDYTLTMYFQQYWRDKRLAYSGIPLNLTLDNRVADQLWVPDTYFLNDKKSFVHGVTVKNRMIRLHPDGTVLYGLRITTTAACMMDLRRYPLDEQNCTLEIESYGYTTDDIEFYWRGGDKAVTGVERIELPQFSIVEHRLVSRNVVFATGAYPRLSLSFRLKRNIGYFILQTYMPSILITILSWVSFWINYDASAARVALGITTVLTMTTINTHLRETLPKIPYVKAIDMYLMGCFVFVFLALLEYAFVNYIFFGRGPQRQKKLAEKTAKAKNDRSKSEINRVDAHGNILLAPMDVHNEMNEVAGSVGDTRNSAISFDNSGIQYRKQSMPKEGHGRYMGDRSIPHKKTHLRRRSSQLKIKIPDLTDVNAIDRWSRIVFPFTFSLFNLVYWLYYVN

O=c1[nH]c2ccccc2n2c(=O)c(-c3ccc(F)cc3)nn12
Ki [1]: 54 nM

O=c1[nH]c2ccc(Cl)cc2n2c(=O)c(-c3ccccc3)nn12
Ki [2]: 13.9 nM
Ki [1]: 2.8 nM
Ki [3]: 10.3 nM
Ki [4]: 1.74 nM

O=c1[nH]c2ccccc2n2c(=O)c(-c3ccc(Cl)cc3)nn12
Ki [1]: 169 nM

O=c1[nH]c2ccccc2n2c(=O)c(-c3ccc(Br)cc3)nn12
Ki [1]: 224 nM

COc1ccc(-c2nn3c(=O)[nH]c4ccccc4n3c2=O)cc1OC
Ki [1]: > 10000 nM

O=c1[nH]c2ccc(Cl)cc2n2c(=O)c(-c3ccc(Cl)cc3)nn12
Ki [1]: 38 nM

COc1ccc(-c2nn3c(=O)[nH]c4ccccc4n3c2=O)cc1
Ki [2]: 14.3 nM
Ki [1]: 11 nM
Ki [3]: 17.2 nM
Ki [4]: 3.76 nM

Cc1ccc(-c2nn3c(=O)[nH]c4ccccc4n3c2=O)cc1
Ki [1]: 616 nM

COc1ccc(-c2nn3c(=O)[nH]c4ccc(Cl)cc4n3c2=O)cc1
Ki [2]: 18 nM
Ki [1]: 6 nM
Ki [3]: 7.57 nM
Ki [4]: 1.82 nM

O=c1[nH]c2ccc(Cl)cc2n2c(=O)c(-c3ccc(F)cc3)nn12
Ki [1]: 56 nM

Cc1ccc(-c2nn3c(=O)[nH]c4ccc(Cl)cc4n3c2=O)cc1
Ki [1]: 185 nM

O=c1[nH]c2ccccc2n2c(=O)c(-c3ccccc3F)nn12
Ki [1]: > 10000 nM

O=c1[nH]c2ccccc2n2c(=O)c(-c3ccccc3)nn12
Ki [2]: 27.6 nM
Ki [1]: 22 nM
Ki [3]: 24.1 nM
Ki [4]: 9.14 nM

O=C1CN=C(c2ccccc2Cl)c2cc([N+](=O)[O-])ccc2N1 [CLONAZEPAM]
Ki [1]: 0.85 nM
